Source: ChEMBL document CHEMBL1124791, “Structure-activity relationships of the lissoclinamides: cytotoxic cyclic peptides from the ascidian Lissoclinum patella” (J Med Chem, 1990)
In brackets after ≈: the same amount, converted by molar mass.

Experiments:
T-24 = assay: Concentration required for 50% inhibition of growth by the compound in transitional bladder carcinoma T24 cells; type: functional, cell-based, Homo sapiens
Outline: (§1)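 Cells kept in RPMI 1640 with 10% fetal calf serum at 37 °C, 5% CO2, then plated at 1 × 10^4 per 100 μL and left overnight. Exposure to varying concentrations for 1 h, followed by 48 h incubation. MTT (5 mg/mL stock) added for 4 h at 37 °C and formazan dissolved in 0.08 M HCl/2-propanol. Absorbance read at 540 nm against 690 nm reference. Three experiments, eight assays per point.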

MRC5CV1 = assay: Concentration required for 50% inhibition of growth by the compound in SV-40 transformed fibroblasts (MRC5CV1); type: functional, cell-based; conditions: Homo sapiens; outline: as §1
[1] = Concentration required for 50% inhibition of growth by the compound in normal peripheral blood lymphocytes; type: functional, cell-based, Homo sapiens
Outline: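 Human lymphocytes isolated from whole blood on Ficoll Paque, stimulated with PHA (1 μL/mL) for 72 h and plated at 1 × 10^5/mL. Compounds added over 100 to 0.1 μg/mL. Survival measured after 24 h by MTT colorimetric assay, with formazan dissolved in acidic 2-propanol and absorbance read at 540 nm.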

[2] = Homo sapiens, T-24, read-out: IC50

Structure (SMILES) | IC50 (T-24; t-24) [µg/mL] | IC50 (MRC5CV1) [µg/mL] | IC50 [1] [µg/mL] | IC50 (T-24; [2]) [µg/mL]
CC(C)C1NC(=O)C2N=C(OC2C)C2CCCN2C(=O)C(Cc2ccccc2)NC(=O)c2csc(n2)C(Cc2ccccc2)NC(=O)C2CSC1=N2 (stereo in doubt; form 2) | 0.8 (≈ 1.08 µM) | – | – | –
CC(C)C1NC(=O)C2N=C(OC2C)C2CCCN2C(=O)C(Cc2ccccc2)NC(=O)c2csc(n2)C(Cc2ccccc2)NC(=O)C2CSC1=N2 (stereo in doubt; form 1) | 6 (≈ 8.09 µM) | 1 (≈ 1.35 µM) | 8 (≈ 10.8 µM) | –
CC(C)[C@@H]1NC(=O)[C@H]2N=C(O[C@@H]2C)[C@@H]2CCCN2C(=O)[C@H](Cc2ccccc2)NC(=O)[C@@H]2CSC(=N2)[C@H](Cc2ccccc2)NC(=O)[C@@H]2CSC1=N2 | – | 0.04 (≈ 0.0538 µM) | 0.08 (≈ 0.108 µM) | 0.06 (≈ 0.0806 µM)
CC(C)C1NC(=O)C2N=C(OC2C)C2CCCN2C(=O)C(Cc2ccccc2)NC(=O)c2csc(n2)C(Cc2ccccc2)NC(=O)c2csc1n2 (stereo not given) | – | 15 (≈ 20.3 µM) | 20 (≈ 27 µM) | 10 (≈ 13.5 µM)
